M1 agonist = activates the M1 muscarinic receptor. B-score at 10 µM. AID 626. hit rate 3% among 64,000. CHO-M1 cells, Fluo-4 calcium fluorescence, agonist mode; hits give high values;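 active = fluorescence rise, raw or as B-score row- and column-corrected plate score, outside the 99.7% band of its plate's samples, either direction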
Cdc25B block = human M-phase inducer phosphatase 2 inhibition; inhibition, %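 (compounds tested at 10 µM final in the well)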; hit rate 0.1% among 65,000; AID 368; recombinant Cdc25B, OMFP fluorescence Ex485/Em525; P30305; in the data active = inhibition above about 50%
M1 antag = M1 muscarinic receptor (rat) antagonism. P08482. CHO-M1 cells, Fluo-4 calcium, ACh EC80 antagonist mode; hits give low values. B-score at 10 µM. hit rate 3.4% among 64,000. AID 628;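 active = calcium fluorescence response, raw or row-and-column corrected B-score, differing from the plate sample mean either way at a set confidence level, mostly lower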
Her2 expr inh = inhibitors of human Her2 kinase expression; P04626; SKBR-3 HER2 protein level, AlphaScreen, 18-24 h; hits give low values; HER2 level % of control, % at 10 µM; hit rate 0.69% among 65,000; AID 645;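 active = HER2 level under 5% of the carrier-only control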;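 also: lower value means stronger loss of Her2 protein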
Target sequence (P04626 whole entry, looked up): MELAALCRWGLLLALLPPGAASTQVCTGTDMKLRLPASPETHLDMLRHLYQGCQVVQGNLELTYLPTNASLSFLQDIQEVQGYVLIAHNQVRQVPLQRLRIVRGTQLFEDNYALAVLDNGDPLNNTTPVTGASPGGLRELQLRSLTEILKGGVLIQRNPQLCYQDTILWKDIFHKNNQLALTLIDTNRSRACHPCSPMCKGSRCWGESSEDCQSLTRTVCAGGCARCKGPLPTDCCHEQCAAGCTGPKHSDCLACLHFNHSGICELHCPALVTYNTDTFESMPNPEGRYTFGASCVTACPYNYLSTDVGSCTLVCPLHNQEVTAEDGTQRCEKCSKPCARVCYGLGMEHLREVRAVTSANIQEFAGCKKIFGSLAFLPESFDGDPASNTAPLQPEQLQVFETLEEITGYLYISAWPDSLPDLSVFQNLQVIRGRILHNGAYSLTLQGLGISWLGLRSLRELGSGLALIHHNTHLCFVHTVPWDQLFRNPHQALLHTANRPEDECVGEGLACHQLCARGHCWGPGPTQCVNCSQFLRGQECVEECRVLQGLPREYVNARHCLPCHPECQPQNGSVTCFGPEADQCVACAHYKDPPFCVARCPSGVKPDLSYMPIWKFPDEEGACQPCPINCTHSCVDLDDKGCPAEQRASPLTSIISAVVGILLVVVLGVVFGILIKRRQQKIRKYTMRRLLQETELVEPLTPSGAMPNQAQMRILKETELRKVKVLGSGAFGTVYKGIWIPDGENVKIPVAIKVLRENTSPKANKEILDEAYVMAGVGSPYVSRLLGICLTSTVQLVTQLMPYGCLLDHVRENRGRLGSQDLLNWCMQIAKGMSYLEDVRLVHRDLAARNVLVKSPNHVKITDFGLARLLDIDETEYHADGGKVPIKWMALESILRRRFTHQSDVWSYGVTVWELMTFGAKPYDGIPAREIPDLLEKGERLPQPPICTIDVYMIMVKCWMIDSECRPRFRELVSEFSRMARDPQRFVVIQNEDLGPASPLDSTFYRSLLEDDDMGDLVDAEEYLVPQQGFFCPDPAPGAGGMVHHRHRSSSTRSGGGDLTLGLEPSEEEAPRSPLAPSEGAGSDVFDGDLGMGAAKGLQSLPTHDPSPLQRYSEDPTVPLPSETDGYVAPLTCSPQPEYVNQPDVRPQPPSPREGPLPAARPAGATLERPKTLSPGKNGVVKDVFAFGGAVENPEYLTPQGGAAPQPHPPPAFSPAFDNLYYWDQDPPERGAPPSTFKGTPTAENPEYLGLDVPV
HEK293 NFkB inh = inhibitors of the PMA/ionomycin-induced NF-kB reporter in HEK293 cells; hit rate 0.21% among 62,000; inhibition, % at 3 µM; HEK-293 NF-kB luciferase reporter, luminescence;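 active = inhibition above the mean of all tested compounds plus 3 SD, cut at about 40% in these data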
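Material: HEK-293 cells with stable firefly luciferase reporter driven by four HIV NF-kB elements / Also added: PMA plus ionomycin mix as NF-kB-activating stimulus / Compound dosing: 3 µM once, 0.30% DMSO / Times: 1 h pretreatment, 16 h stimulation, 37 °C / Signal: luminescence / Evaluation: per-plate % inhibition versus controls / Benchmarks: DMSO and 10 µM reference inhibitor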
MKP-1 inh = inhibitors of human MKP-1 phosphatase; P28562; recombinant MKP-1, OMFP hydrolysis fluorescence; inhibition, %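 (compounds tested at a single concentration somewhere between 10 and 100 µM)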; hit rate 0.15% among 65,000; AID 374;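 active = inhibition above about 50%, limit read from the data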
Numbers stand for hits; n = inactive; x = not tested or not shown. This is a sample that favours compounds with a hit; in the whole collection about 6.8% have one here.

SMILES | M1 agonist | Cdc25B block | M1 antag | Her2 expr inh | HEK293 NFkB inh | MKP-1 inh
CCC1Oc2ccc(C)cc2N(CC(=O)NCCN2CCCCCC2)C1=O (configuration not stated) | n | n | n | n | n | n
CCOc1ccc(OCC)c(NC(=O)C2CCN(c3ncccn3)CC2)c1 | n | n | n | n | n | n
CCOC(=O)C1CCN(c2nc3cc(OC)ccc3cc2C#N)CC1 | n | n | n | n | n | n
Cc1cccc(C)c1-n1nnnc1SCSc1nnnn1-c1c(C)cccc1C | n | n | n | n | 45 | n
COc1ccc2ccccc2c1CN1CCN(C)CC1 | n | n | n | n | n | n
CCN(CC)c1ccc2c(Cl)c(Br)c(=O)oc2c1 | 38 | n | n | -27 | n | n
CCCCn1c(=NC(C)=O)c(C#N)cc2c(=O)n3cccc(C)c3nc21 | 21 | n | n | n | n | n
CCCCNc1cc(=O)n(C)c(=O)[nH]1 | n | n | 0.73 | n | n | n
CCOC(=O)CNC(=O)CSc1ncnc2c1cnn2Cc1ccccc1 | n | n | n | -18 | n | n
CCCN(CCC)S(=O)(=O)c1ccc(C(=O)Nc2nnc(-c3cccc(OC)c3)o2)cc1 | n | n | n | n | 45 | n
O=C(CCC1CCCC1)c1c(O)c2ccccc2oc1=O | 8.2 | n | -2.1 | n | n | n
COc1ccc2nc(NCCCNC(=O)c3cc(OC)c(OC)c(OC)c3)c(C#N)cc2c1 | 15 | n | n | n | n | n
CNC(=O)CN(C#N)c1nc(N(C)C)nc(N(C)C)n1 | n | n | n | -20 | n | n
Cc1cc(N(C)C)nc(SC(C)C)n1 | n | n | n | n | n | n
O=S(=O)(CCn1cccc1)CCn1cccc1 | n | n | 2.2 | n | n | n
COc1ccc(-n2nnnc2SCC(=O)Nc2ccc3c(c2)OCCO3)c(OC)c1 | n | n | n | n | n | 102
O=C(Nc1ccc(N2CCOCC2)c(Cl)c1)c1ccco1 | n | n | n | n | n | n
O=C(Cn1cc(C(F)(F)F)ccc1=O)N1CCN(S(=O)(=O)c2ccc(Cl)cc2)CC1 | n | n | n | n | n | n
COC(=O)CCn1nnc(-c2cccs2)n1 | n | n | 1.7 | n | n | n
NC(=O)c1sc2nccc(Nc3ccccc3)c2c1N | n | n | n | n | 45 | n
O=C(NC1=NCCS1)C1COc2ccccc2O1 (configuration not stated) | n | n | n | n | 58 | n
CCOCCCNC(=O)CCCOc1ccccc1 | n | n | n | n | n | n
COc1ccc(C2=Nn3c(nnc3-c3ccccc3OC)SC2)cc1OC | n | n | n | n | 47 | n
COc1ccc(OC)c(C2=Nn3c(nnc3-c3cc(OC)c(OC)c(OC)c3)SC2)c1 | 3.3 | n | n | n | n | n
COc1ccc(OC)c(S(=O)(=O)Nc2ccc(O)c3ccccc23)c1 | n | n | n | 1.2 | n | n
SMILES | M1 agonist | Cdc25B block | M1 antag | Her2 expr inh | HEK293 NFkB inh | MKP-1 inh
CC1CCN(c2ncnc3c2cnn3Cc2ccc(Cl)cc2)CC1 | n | n | n | n | x | n
O=S(=O)(c1cccc(-c2nnc(SCc3nc4ccccc4s3)o2)c1)N1CCOCC1 | n | n | n | n | n | n
CS(=O)(=O)N1CCCC(C(=O)NCCCN2CCc3ccccc3C2)C1 (configuration not stated) | n | n | n | n | n | n
CS(=O)(=O)N(Cc1ccc(C(=O)NCc2ccco2)cc1)c1ccccc1 | n | n | 1.9 | n | n | n
O=C(Cc1cccs1)NCCn1ccc2ccccc21 | n | n | n | n | n | n
CCN(CC)c1ccc2c(c1)oc(=O)c1c(Cl)cc(=O)oc12 | 45 | n | n | -17 | n | n
Cc1nn(-c2ccccc2)c2sc(C(=O)O)cc12 | n | 102 | n | n | n | n
COc1cccc(C(=O)SC2=NCCS2)c1 | n | n | n | n | n | n
COC(=O)C1=C(CN2CCCc3ccccc32)NC(=O)NC1c1ccc(F)cc1 (configuration not stated) | n | n | n | n | 70 | n
COc1cccc(N(C(=O)c2cccs2)c2nc3ccccc3s2)c1 | n | n | n | n | n | n
CCOC(=O)c1ccc(NC(=O)CSc2nnnn2CCCO)cc1 | n | n | 1.8 | n | n | n
Cc1cccn2c(=O)c3cc(C#N)c(=NC(=O)c4ccncc4)n(Cc4ccco4)c3nc12 | 6.6 | n | n | n | n | n
COc1ccc(NC(=O)CN2CCN(CC(=O)Nc3ccccc3Cl)CC2)cc1Cl | n | n | n | n | n | n
Cc1ccc2[nH]c(=O)c(CN(CCCN3CCOCC3)C(=O)Nc3cccc(Cl)c3)cc2c1 | n | n | n | n | n | n
CCOC(=O)C1CCN(Cc2ccc(O)c(OC)c2)CC1 | n | n | n | n | n | n
COc1cccc(-c2nnc3n2N=C(C(C)(C)C)CS3)c1 | n | n | n | x | 50 | n
COc1cc([C@@H]2[C@H]3CNCC=C3C(C#N)=C(N)C2(C#N)C#N)ccc1OC(C)C | n | n | n | n | x | n
CCOC(=O)c1ccccc1NC(=O)c1c(O)c2ccccc2n(CC)c1=O | n | n | n | n | n | n
Fc1cccc(-c2cc3nc4c(c(N5CCN(c6cnccn6)CC5)n3n2)CCCC4)c1 | 14 | n | n | n | n | n
Cc1cc(C)n(S(=O)(=O)c2cc(C(=O)O)c(Cl)cc2Cl)n1 | n | n | 2.3 | n | n | n
Cc1ccc(N2C(=O)c3ccc(C(=O)N4CCN(c5ccccc5F)CC4)cc3C2=O)cc1 | n | n | n | n | n | n
O=C(NC1CCCC1)c1ccc2nc(-c3ccco3)c(-c3ccco3)nc2c1 | 7.1 | n | n | n | n | n
O=C(Nc1ccncc1)C1COc2ccccc2O1 (configuration not stated) | n | n | n | n | n | n
Cc1cccc(NC(=O)C2CCCN2S(=O)(=O)c2cccc3cccnc23)c1 (configuration not stated) | n | n | 0.74 | n | n | n
CS(=O)(=O)c1ccc(Cl)c(NC(=O)COC(=O)CNC(=O)c2ccc(Br)o2)c1 | n | n | n | -22 | n | n
SMILES | M1 agonist | Cdc25B block | M1 antag | Her2 expr inh | HEK293 NFkB inh | MKP-1 inh
Cc1nn(Cc2ccccc2)c2sc(C(=O)N3CCN(Cc4ccc5c(c4)OCO5)CC3)cc12 | n | n | n | n | n | n
CCOC(=O)c1c(-c2ccccc2)csc1NC(=O)CSc1nnnn1C | 3.2 | n | n | n | n | n
Cn1c(=O)c2c(nc(N3CCNCC3)n2Cc2cccc3ccccc23)n(C)c1=O | n | n | n | n | n | n
CCC(CC)C(=O)Nc1cc(C)cc(C)c1 | n | n | 3.3 | n | n | n
CN(CCCNC(=O)C1CCN(S(=O)(=O)N2CCC3(CC2)OCCO3)CC1)Cc1ccccc1 | n | n | n | n | n | n
CCN(CC)C(=O)c1cc2c(=O)n3cccc(C)c3nc2n1C | n | 74 | n | n | n | n
C=CCn1nnnc1SCC(=O)Nc1cccc(OC)c1 | n | n | 11 | n | n | n
Cc1cc(-n2c(C)cc(C(=O)CSc3nnnn3-c3ccc(Cl)cc3)c2C)no1 | n | n | n | -7.5 | n | n
COCCN1CN=C(Nc2nc3ccccc3s2)NC1 | n | n | n | n | n | n

Screening data as filed in PubChem.
